# Data taken from ChEMBL document CHEMBL1126205, “Novel spirosuccinimides with incorporated isoindolone and benzisothiazole 1,1-dioxide moieties as aldose reductase inhibitors and antihyperglycemic agents” (1992).
# The source made the active and inactive calls. The calls are words filed in the database; no cut-off is given here.
# Experiments:
# [1] = biological target: Aldo-keto reductase family 1 member B1 (Bos taurus) (UniProt P16116); assay: In vitro aldose reductase inhibitory activity measured by NADPH-dependent inhibition of glyceraldehyde reduction in a partially purified bovine lens preparation at 10E-6 M
# Method in brief: (§1)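 Aldose reductase partially purified from bovine lens. Inhibition of NADPH-dependent glyceraldehyde reduction is measured at the single stated concentration and reported as percent inhibition, the mean of two determinations.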
# [2] = biological target: Aldo-keto reductase family 1 member B1 (Bos taurus) (UniProt P16116); assay: In vitro aldose reductase inhibitory activity measured by NADPH-dependent inhibition of glyceraldehyde reduction in a partially purified bovine lens preparation at 10E-7 M; method in brief: as §1
# Mus musculus [3] = assay: Antihyperglycemic activity measured as percent decrease in mice plasma glucose at 100 mg/Kg/day; format: functional
# Method in brief: (§2)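 Male db/db (C57BL/KsJ) mice, 4–6 per group, dosed at 100 mg/kg per day. Plasma glucose of the drug-treated group is expressed as percent decrease relative to a vehicle-treated control group. Values are mean ± SE, with p < 0.05 marked.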
# Rattus norvegicus [4] = assay: In vivo galactitol inhibitory activity measured by its ability to inhibit galactitol accumulation in sciatic nerve at 81 mg/Kg/day; format: functional
# Method in brief: (§3)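 Rats (n = 6) fed 20% galactose for 4 days, with compound given in the diet at the stated daily dose. Galactitol accumulation was measured in lens, sciatic nerve and diaphragm, and % inhibition was taken versus the nontreated group. Means are from three to eight drug-treated tissue samples. Dunnett's multiple comparison test was applied, with p > 0.05 reported as not significant.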
# Rattus norvegicus [5] = assay: In vivo galactitol inhibitory activity measured by its ability to inhibit galactitol accumulation in lens at 81 mg/Kg/day; format: functional; conditions: Lens of camera-type eye; method in brief: as §3
# Rattus norvegicus [6] = assay: In vivo galactitol inhibitory activity measured by its ability to inhibit galactitol accumulation in lens at 6 mg/Kg/day; format: functional, Lens of camera-type eye; conditions: Rattus norvegicus, Lens of camera-type eye
# Method in brief: (§4)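 Rats (n = 6) fed 20% galactose for 4 days, with compound given in the diet at the stated mg/kg per day. Galactitol accumulation in lens, sciatic nerve or diaphragm is scored as percent inhibition versus the non-treated group, as means of 3–8 drug-treated tissue samples. Dunnett's multiple comparison test applies; NS means p > 0.05.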
# Rattus norvegicus [7] = assay: In vivo galactitol inhibitory activity measured by its ability to inhibit galactitol accumulation in lens at 6 mg/Kg/day; NS=Not significant (% Inhibition); format: functional, organism-based; conditions: Lens of camera-type eye; method in brief: as §4
# Rattus norvegicus [8] = assay: In vivo galactitol inhibitory activity measured by its ability to inhibit galactitol accumulation in diaphragm at 81 mg/Kg/day; format: functional; method in brief: as §4
# Rattus norvegicus [9] = assay: In vivo galactitol inhibitory activity measured by its ability to inhibit galactitol accumulation in lens at 10 mg/Kg/day; format: functional; conditions: Lens of camera-type eye; method in brief: as §4
# Rattus norvegicus [10] = assay: In vivo galactitol inhibitory activity measured by its ability to inhibit galactitol accumulation in lens at 10 mg/Kg/day; NS=Not significant (% Inhibition); format: functional; conditions: Lens of camera-type eye; method in brief: as §4
# Rattus norvegicus [11] = assay: In vivo galactitol inhibitory activity measured by its ability to inhibit galactitol accumulation in lens at 3 mg/Kg/day; NS=Not significant (% Inhibition); format: functional, organism-based; conditions: Lens of camera-type eye; method in brief: as §4
# Rattus norvegicus [12] = assay: In vivo galactitol inhibitory activity measured by its ability to inhibit galactitol accumulation in sciatic nerve at 52 mg/Kg/day; format: functional; method in brief: as §3
# Rattus norvegicus [13] = assay: In vivo galactitol inhibitory activity measured by its ability to inhibit galactitol accumulation in sciatic nerve at 3 mg/Kg/day; NS=Not significant (% Inhibition); format: functional, organism-based; method in brief: as §3
# Rattus norvegicus [14] = assay: In vivo galactitol inhibitory activity measured by its ability to inhibit galactitol accumulation in lens at 52 mg/Kg/day; format: functional; conditions: Lens of camera-type eye; method in brief: as §4
# Rattus norvegicus [15] = assay: In vivo galactitol inhibitory activity measured by its ability to inhibit galactitol accumulation in diaphragm at 3 mg/Kg/day; format: functional; method in brief: as §4
# Rattus norvegicus [16] = assay: In vivo galactitol inhibitory activity measured by its ability to inhibit galactitol accumulation in diaphragm at 52 mg/Kg/day; format: functional; method in brief: as §4
# Rattus norvegicus [17] = assay: In vivo galactitol inhibitory activity measured by its ability to inhibit galactitol accumulation in sciatic nerve at 73 mg/Kg/day; format: functional; method in brief: as §3
# Rattus norvegicus [18] = assay: In vivo galactitol inhibitory activity measured by its ability to inhibit galactitol accumulation in lens at 66 mg/Kg/day; format: functional; conditions: Lens of camera-type eye; method in brief: as §3
# Rattus norvegicus [19] = assay: In vivo galactitol inhibitory activity measured by its ability to inhibit galactitol accumulation in diaphragm at 73 mg/Kg/day; format: functional; method in brief: as §4
# Rattus norvegicus [20] = assay: In vivo galactitol inhibitory activity measured by its ability to inhibit galactitol accumulation in sciatic nerve at 10 mg/kg/day; format: functional; method in brief: as §3
# Rattus norvegicus [21] = assay: In vivo galactitol inhibitory activity measured by its ability to inhibit galactitol accumulation in diaphragm at 10 mg/kg/day; format: functional; method in brief: as §4
# Rattus norvegicus [22] = assay: In vivo galactitol inhibitory activity measured by its ability to inhibit galactitol accumulation in sciatic nerve at 6 mg/Kg/day; NS=Not significant (% Inhibition); format: functional, organism-based; method in brief: as §3
# Rattus norvegicus [23] = assay: In vivo galactitol inhibitory activity measured by its ability to inhibit galactitol accumulation in sciatic nerve at 9 mg/Kg/day; format: functional; method in brief: as §3
# Rattus norvegicus [24] = assay: In vivo galactitol inhibitory activity measured by its ability to inhibit galactitol accumulation in sciatic nerve at 50 mg/Kg/day; format: functional; method in brief: as §3
# Rattus norvegicus [25] = assay: In vivo galactitol inhibitory activity measured by its ability to inhibit galactitol accumulation in lens at 9 mg/Kg/day; format: functional; conditions: Lens of camera-type eye; method in brief: as §3
# Rattus norvegicus [26] = assay: In vivo galactitol inhibitory activity measured by its ability to inhibit galactitol accumulation in lens at 50 mg/Kg/day; format: functional; conditions: Lens of camera-type eye; method in brief: as §4
# Rattus norvegicus [27] = assay: In vivo galactitol inhibitory activity measured by its ability to inhibit galactitol accumulation in diaphragm at 50 mg/Kg/day; format: functional; method in brief: as §4
# Rattus norvegicus [28] = assay: In vivo galactitol inhibitory activity measured by its ability to inhibit galactitol accumulation in diaphragm at 6 mg/Kg/day; format: functional; method in brief: as §4
# Rattus norvegicus [29] = assay: In vivo galactitol inhibitory activity measured by its ability to inhibit galactitol accumulation in diaphragm at 9 mg/Kg/day; format: functional; method in brief: as §4
# [30] = biological target: Aldo-keto reductase family 1 member B1 (Bos taurus) (UniProt P16116); assay: in vitro aldose reductase inhibitory activity measured by NADPH-dependent inhibition of glyceraldehyde reduction in a partially purified bovine lens preparation at 10e -6M conc.
# Method in brief: (§5)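 Partially purified aldose reductase from bovine lens. Inhibition of NADPH-dependent glyceraldehyde reduction was measured at a single test concentration. Values are % inhibition of enzymatic activity, mean of two determinations.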
# [31] = biological target: Aldo-keto reductase family 1 member B1 (Bos taurus) (UniProt P16116); assay: in vitro aldose reductase inhibitory activity measured by NADPH-dependent inhibition of glyceraldehyde reduction in a partially purified bovine lens preparation at 10e -7M conc.; g=no inhibitory activity; method in brief: as §5
# Mus musculus [32] = assay: Antihyperglycemic activity was determined by measuring percent decrease in plasma glucose at 100 mg/kg/day; format: functional; method in brief: as §2
# Rattus norvegicus [33] = assay: In vivo galactitol inhibitory activity measured by its ability to inhibit galactitol accumulation in sciatic nerve at 94 mg/kg/day; NS=not significant; format: functional, organism-based; method in brief: as §3
# Rattus norvegicus [34] = assay: In vivo galactitol inhibitory activity measured by its ability to inhibit galactitol accumulation in lens at 94 mg/Kg/day; NS=not significant; format: functional, organism-based; conditions: Lens of camera-type eye; method in brief: as §3
# Mus musculus [35] = assay: Antihyperglycemic activity measured as percent decrease in mice plasma glucose at 20 mg/Kg/day; format: functional
# Method in brief: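 Male db/db (C57BL/KsJ) mice, 4–6 per group, dosed at the stated mg/kg per day. Plasma glucose is expressed as percent decrease versus the vehicle-treated group. Values are mean ± SE.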
# [36] = biological target: Aldo-keto reductase family 1 member B1 (Bos taurus) (UniProt P16116); assay: In vitro aldose reductase inhibitory activity measured by NADPH-dependent inhibition of glyceraldehyde reduction in a partially purified bovine lens preparation at 10E-5 M; method in brief: as §1
# Rattus norvegicus [37] = assay: In vivo galactitol inhibitory activity measured by its ability to inhibit galactitol accumulation in diaphragm at 101 mg/kg/day; format: functional; method in brief: as §4
# Rattus norvegicus [38] = assay: In vivo galactitol inhibitory activity measured by its ability to inhibit galactitol accumulation in lens at 101 mg/Kg/day; NS=Not significant (% Inhibition); format: functional, organism-based; conditions: Lens of camera-type eye; method in brief: as §4
# Rattus norvegicus [39] = assay: In vivo galactitol inhibitory activity measured by its ability to inhibit galactitol accumulation in sciatic nerve at 101 mg/kg/day; NS=Not significant (% Inhibition); format: functional, organism-based; method in brief: as §3
structure (smiles),measurement,setting,value
CN1C(=O)c2cc(Cl)ccc2C12CC(=O)NC2=O (stereo not given),inhibition,[1],72%
same,inhibition,[2],21%
same,Decrease,Mus musculus [3],<15%
same,inhibition in vivo at 81 mg/kg/day,Rattus norvegicus [4],77%
same,inhibition in vivo at 81 mg/kg/day,Rattus norvegicus [5],54%
same,inhibition in vivo at 6 mg/kg/day,Rattus norvegicus [6],31%
same,inhibition,Rattus norvegicus [7],inactive
same,inhibition in vivo at 81 mg/kg/day,Rattus norvegicus [8],81%
same,inhibition in vivo at 10 mg/kg/day,Rattus norvegicus [9],34%
same,inhibition,Rattus norvegicus [10],inactive
same,inhibition,Rattus norvegicus [11],inactive
CN1C(=O)c2ccc(F)cc2C12CC(=O)NC2=O (stereo not given),inhibition,[1],74%
same,inhibition,[2],29%
same,Decrease,Mus musculus [3],<15%
same,inhibition in vivo at 52 mg/kg/day,Rattus norvegicus [12],71%
same,inhibition,Rattus norvegicus [13],inactive
same,inhibition in vivo at 52 mg/kg/day,Rattus norvegicus [14],26%
same,inhibition in vivo at 3 mg/kg/day,Rattus norvegicus [15],15%
same,inhibition in vivo at 52 mg/kg/day,Rattus norvegicus [16],68%
same,inhibition,Rattus norvegicus [11],inactive
CCN1C(=O)c2ccccc2C12CC(=O)NC2=O (stereo not given),inhibition,[1],21%
same,inhibition,[2],0%
same,inhibition in vivo at 73 mg/kg/day,Rattus norvegicus [17],47%
same,inhibition in vivo at 66 mg/kg/day,Rattus norvegicus [18],25%
same,inhibition in vivo at 73 mg/kg/day,Rattus norvegicus [19],62%
O=C1CC2(C(=O)N1)C(=O)N1CCOc3cc(Cl)cc2c31 (stereo not given),inhibition,[1],66%
same,inhibition,[2],32%
same,inhibition in vivo at 10 mg/kg/day,Rattus norvegicus [20],57%
same,inhibition in vivo at 10 mg/kg/day,Rattus norvegicus [21],88%
same,inhibition in vivo at 10 mg/kg/day,Rattus norvegicus [9],20%
CN1C(=O)c2cc(Cl)c(Cl)cc2C12CC(=O)NC2=O (stereo not given),inhibition,[1],83%
same,inhibition,[2],38%
same,Decrease,Mus musculus [3],31%
same,inhibition,Rattus norvegicus [22],inactive
same,inhibition in vivo at 9 mg/kg/day,Rattus norvegicus [23],25%
same,inhibition,Rattus norvegicus [13],inactive
same,inhibition in vivo at 50 mg/kg/day,Rattus norvegicus [24],94%
same,inhibition in vivo at 9 mg/kg/day,Rattus norvegicus [25],10%
same,inhibition in vivo at 50 mg/kg/day,Rattus norvegicus [26],71%
same,inhibition,Rattus norvegicus [7],inactive
same,inhibition in vivo at 3 mg/kg/day,Rattus norvegicus [15],25%
same,inhibition in vivo at 50 mg/kg/day,Rattus norvegicus [27],90%
same,inhibition in vivo at 6 mg/kg/day,Rattus norvegicus [28],44%
same,inhibition in vivo at 9 mg/kg/day,Rattus norvegicus [29],57%
same,inhibition,Rattus norvegicus [11],inactive
CC1(COc2ccc(CC3SC(=O)NC3=O)cc2)CCCCC1 (stereo not given) [CIGLITAZONE],inhibition,[30],9%
same,inhibition,[31],inactive
same,Decrease,Mus musculus [32],32%
same,inhibition,Rattus norvegicus [33],inactive
same,inhibition,Rattus norvegicus [34],inactive
O=C1CC2(C(=O)N1)c1ccccc1S(=O)(=O)N2Cc1ccc(Cl)c(Cl)c1 (stereo not given),inhibition,[1],0%
same,Decrease,Mus musculus [3],27%
same,Decrease,Mus musculus [35],<15%
same,inhibition,[36],63%
O=C1CC2(C(=O)N1)c1ccccc1C(=O)N2Cc1ccc(Br)cc1F (stereo not given),inhibition,[1],54%
same,inhibition,[2],7%
same,Decrease,Mus musculus [3],36%
same,inhibition in vivo at 101 mg/kg/day,Rattus norvegicus [37],30%
same,inhibition,Rattus norvegicus [38],inactive
same,inhibition,Rattus norvegicus [39],inactive
